System: MS2 coat protein
Assay: apparent Kd, MS2 coat protein; higher = weaker binding; RNA-MaP array; FMN 200 µM where present
Method in brief: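 Stalled E. coli RNA polymerase transcribed each design on Illumina sequencing-chip clusters. The clusters were titrated with SNAP-549-labelled MS2 coat protein, starting at 0.7 or 1.5 nM and doubling up to 3 µM, first without ligand and then with constant ligand, in 100 mM Tris-HCl pH 7.5, 80 mM KCl, 4 mM MgCl2, BSA, DTT, yeast tRNA and Tween-20. Green signal was normalised to red-channel RNA signal and to the control-cluster median Fmax. The apparent Kd is the median of filtered binding-curve fits made for each cluster.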

[1] = designed as: OFF switch for flavin mononucleotide, no ligand
[2] = ligand present: flavin mononucleotide, designed as: OFF switch for flavin mononucleotide
[3] = designed as: ON switch for flavin mononucleotide, no ligand
[4] = ligand present: flavin mononucleotide, designed as: ON switch for flavin mononucleotide

Sequence | apparent Kd [1] [nM] | apparent Kd [2] [nM] | apparent Kd [3] [nM] | apparent Kd [4] [nM]
AGUCCACAUGAGGAUCACCCAUGUCAGGAUAUCUGCUGGAAGAGGGCAGAAAGCCAGGAGAGAAGGGACCUGGG | 37.9 | 74.5 | – | –
AUGUAGGAAGGAUAUAUAUGGAGCAUGCGUCUCUGAACAUUACAUGAGGAUCACCCAUGUAGAAGGUCCGCGGA | 24.1 | 33.1 | – | –
CUGGGCGGAGGAUAUGCGGGUUGGGCAUAAGUUCGGCUGGGACAUGAGGAUCACCCAUGUAGAAGGUUGUUCGG | 40.3 | 40 | – | –
AUAUAUAUAUAAGGAUAUGUAUAUCCAACAUGAGGAUCACCCAUGUUGAGGAUCACCCAUGUAAAGCAGAAGGUAUAUAUAUAU | – | – | 29.1 | 18
UGCAUGUAAGGAUAUGCACUGCGCGAGCCUGGCUCGCAAAGGCAGAAGGUACAUGAGGAUCACCCAUGUGAGAA | 91.5 | 99.7 | – | –
GGUGCUAUGUAGAAGGCAGAUCUGAUUCAGAUCUGAGGAUAUACAUGAGGAUCACCCAUGUUAUGCACCAGCACGAGAGUGCAU | 13.5 | 35.1 | – | –
CGCUCAAGAGAGAAGGAUAGAAUCAGAAGGCGUAACAUGAGGAUCACCCAUGUAAAGUAGUGUAACGAGGAUAUGAAAUGAGCG | 11.8 | 13.1 | – | –
GCAUAUCAGGGAGGAUAUGACAUGAGGAUCACCCAUGUAAUUAUGGCUCUGUCAGAAGGCCCAUCGUCAGUAUAGUGACGAGAC | 375 | 137 | – | –
AGUGUCAUCGAGAAGGCCUCGACAUGAGGAUCACCCAUGUUGUAAUAUGGGAGGAUAUCGAUGAUACAGCUACGUUUCGUAGCA | – | – | 40.3 | 13.4
UAGUUAUUCACAGGAUAUCGCCUCUUAUUACAUGAGGAUCACCCAUGUUUAGUUAGUUACAUGUUCGAGAAGGGUGUAGUUGUU | 554 | 819 | – | –
GUCUUACAUGAGGAUCACCCAUGUGAGGAUAUCCGCGGCGCCGGGUUUCCGGCGCCGCGGAGAAGGCGCGUGUU | 19.2 | 22.3 | – | –
UAAGCGAUACAGAAGGGAAACAUGAGGAUCAGCCGCGACAUGAGGAUCACCCAUGUUUACUUAUUUCAGGAUAUGUACAGUAGC | – | – | 612 | 272
GUUGUGUAUGUAGGAUAUGCGAAGCAAAGCUUCGCAGAAGGACAUGAGGAUCACCCAUGUAUUGCAGCCUGCAAACAGGCUGCU | 40.2 | 170 | – | –
UGAUUGGACAGAGGAUAUACGUGCUAGAGAUACUAGCAAAAUAUCCUCACAUGAGGAUCACCCAUGUAGAAGGCUGUCCAAUCU | 17.3 | 85.1 | – | –
UAAUCACCCUCAUGUACCUGAGGACAUGAGGAUCACCCAUGUAAGGAUAUAGCCAUUAAAUCUAACUAGAAGGUAUAGGUAAUC | 808 | 624 | – | –
GAGUCACGAAUAAUAAUAAGAUCUACAUGAGGAUCACCCAUGUAGGAUAUGCAGUGGAAUACACUGCAGAAGGACAUACGUGAC | 14 | 17.5 | – | –
CCGGUUGGCGCAGGAUAUACAUGAGGAUCACCCAUGUUGAUGAGGAUCACCCAUCAGUUUUUGUUGUAGAAGGGUGGCCCGGCC | 23.1 | 19.3 | – | –
CCUGAGUCAGGAUAUUGUACCAGCCUGAAGCCAGGCUGACCCAAGAAGGGACAUGAGGAUCACCCAUGUGAAAA | 27 | 25.6 | – | –
GAUCCUUCUGUUAGGAUAUGCUUUGGGCUUCCGCAGCAGAAGGAACAUGAGGAUCACCCAUGUCCGAUGCCGUC | 80.5 | 98 | – | –
AACAGUACAGGAUAUACAUGAGGAUCACCCAUGUGAAGAUUAAGUGGUGUACCACUAAGUAGAAGGGUACUGGA | 28.8 | 126 | – | –
AGUUGCAAACACAACAUGAGGAUCACCCAUGUACUCUCGUGUAAGGAUAUACAUUCGUAUGGAAAGUAGAAGGUACUAAUUAUG | – | – | 27.3 | 32.1
CAUUUACAGGGAGGAUAUACAUGAGGAUCACCCAUGUCAUCAUACGAUAUUUCUUUUGUAUGAGUGUAGAAGGCCCAACUACCA | 10.2 | 12 | – | –
CGGCGGAAAGGAUAUGCAUUAAUAUCCAAAUGUGGGCCACGACAUGAGGAUCACCCAUGUAGAAGGUUCAGCCG | 15.3 | 13.9 | – | –
UGUCAAAAUGAAGGAUAUCUAAGCAUAAACCAUAGAGAAGGUCAAUAGUACAUGAGGAUCACCCAUGUUAGAAUAGAUGGGUUA | 99.9 | 155 | – | –

Sequence | apparent Kd [1] [nM] | apparent Kd [2] [nM] | apparent Kd [3] [nM] | apparent Kd [4] [nM]
CGUCUGUGAGGAUAUGGUGUCGUUUACAUGAGGAUCACCCAUGUUUCAUGGGACUAGAGACUAGAAGGUACUGACG | 314 | 413 | – | –
GUAGGAAUCACAGGAUAUGCAUGCGCCGCUUCGUUCUACAUGAGGAUCACCCAUGUGUGGUCCGUGUAGAAGGGUGUUUGCUAC | – | – | 33.9 | 11.6
GUUGUUCGAGGAUAUACAUGAGGAUCACCCAUGUGUGUUGUGGGCGACGUUCGUUUAUGUAGAAGGCGAGCGGC | 63.3 | 92.1 | – | –
CUCUCACAUGAGGAUCACCCAUGUCCACCUCCGUGAGGAUAUAGAUAAUAAAUACAUUUACUAGAAGGCGCAUCCC | – | – | 285 | 298
AAAUAAGUUGCAGGAUAUUAUUUUUAAUAAAUAUAAGAAGGGCAACAAACCUCACAUGAGGAUCACCCAUGUACCCAUGUAUCU | 64.3 | 35.6 | – | –
UUGCGGUCAGGAUAUGCAUGGCGGGACUUGCGUCGUGGCGUGGAGAAGGGACAUGAGGAUCACCCAUGUGGAGA | 88.2 | 65.7 | – | –
AAAAGACAUGAGGAUCACCCAUGUCAAAACGUGGGAGGAUAUGUAUGGAAACCAGACUGUACAGAAGGCCUCUGUC | – | – | 41.7 | 131
GGUUAAUAUCGAGGAUAUGUCUAGACACAUGAGGAUCACCCAUGUAUGUGUAUAGAAGGCGAUAUUAACAGCAUGUUACAUGCA | – | – | 43.3 | 16.4
GAUCGAGAACUCACGGCGUUGCACAUGAGGAUCACCCAUGUGCAGGAUAUGGCCGCCGUCGGAGGCCAGAAGGGCACAGUAGGU | 10.2 | 20 | – | –
UAGAGCGCUUGAGGAUAUCGUUUUGUGAUGGUACUCAUGCCUGUUACAUGAGGAUCACCCAUGUACGAGAAGGCAGGCCGUUAG | 58.1 | 30.5 | – | –
ACACAUGAGGAUCACCCAUGUAGCUGGCGUCUGCACCAGCCACAGGAUAUACGGCAACACAAACCGUAGAAGGGUGAUAAACAC | – | – | 56.3 | 27.3
UGAAAACAUGAGGAUCACCCAUGUCUAGGAGAUCGAGGAUAUGGGCCGGCACUAGGCGGGCCAGAAGGCGAAAAGU | – | – | 60.8 | 26.6
AGCAACAUGAGGAUCACCCAUGUUGGUUCGAAAACGGACUCACAGGAUAUGCAGCGUGAUCGCUCGCAGAAGGGUGCGUCCUCA | – | – | 51.2 | 38.7
AAAAAGCGAGGAUAUACAUAGCUAAGACAUGUAAGCGAAAAACAUGAGGAUCACCCAUGUAGAAGGCGCAAAAA | 17.7 | 18.2 | – | –
GCUACGUCAGGAUAUCUGAUGUCUAACUUCGGUUAGACAUCAGAGAAGGGACAUGAGGAUCACCCAUGUAGCAA | 93.5 | 122 | – | –
GCUGGGUCAGGAUAUACAAGAUCGAAAGAUCUGUGAAACGAACAUGAGGAUCACCCAUGUAGAAGGGACUGGGC | 20.5 | 33.2 | – | –
AUAUACUUUCGAGGAUAUCGGUGAUAAAUUUUACGAGAAGGCGAUAAAAGAUAUAAUCUUAUAGACAUGAGGAUCACCCAUGUA | – | – | 30.3 | 28
GGUCGUCACAUCUACAUGAGGAUCACCCAUGUCAAAAGACAUGAGGAUAUGCUACCUAAUUGGUAGCAGAAGGCAUGGACGACC | – | – | 1290 | 72
CGAAGAAAGUAGAAGGCAGUCUUAAAAUAGGACUGAGGAUAUACAUGAGGAUCACCCAUGUACUCCUUUAAUAUCUUUGAAAUA | 5.5 | 5.25 | – | –
UGUAGUUCAGGAUAUGAUGUUUAAAACAUGAGGAUCACCCAUGUAGAUCCUGAAUUAACAUCAGAAGGGAAUAUUU | 17.9 | 46.2 | – | –
GUUGCUACUGAGGAUAUUAUUUUAUUCGACUGAUAAGAAGGCAGUACAUGAGGAUCACCCAUGUGGGUAGCCAG | 23.8 | 67.8 | – | –
UGUAUUAACGGAGGAUAUCGAUAUCAAACAUGAGGAUCACCCAUGUUGAGGAUCACCCAUGUCCAUGAGAAGGCCGGCGUACUC | – | – | 41.8 | 32.9
CCGUUGGGCUAGAAGGCUCCGGGAGAGCCGCGGAGAGGAUAUAGCACAUGAGGAUCACCCAUGUGGUAUGACCUUAUGUAAUCA | 33.7 | 62.9 | – | –
AAGUCGACGGUGAGGAUAUUAGUUGAACGACAGAUUAAGAAGGUACAUGAGGAUCACCCAUGUGGGUAGUGUUG | 96 | 98.6 | – | –

— the EternaBench riboswitch data
